ChEMBL document CHEMBL1131618, “Synthesis, activity, and structure--activity relationship studies of novel cationic lipids for DNA transfer” (1998)

Key:
NIH3T3 [1] = assay: Compound tested for the impact on expression of luciferase in transfected NIH3T3 cells (RLU = luciferase activity in relative light units (RLU)/10 s for 10E3 plated cells); format: functional, Mus musculus
Method in brief: (§1)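 5×10^4 cells plated in DMEM at 37 °C, 5% CO2, and transfected after 24 h at 50/70% confluency in serum-free medium. CMV-luciferase plasmid mixed with cationic lipid in 75 mM NaCl final, four lipid:DNA ratios, added dropwise, triplicates. Serum added to 10% at 2 h, then 44 h more. Lysate supernatant read with 10 s luminometer counting. Value at optimal ratio.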

NIH3T3 [2] = assay: Luciferase activity in mouse fibroblasts NIH3T3 cells.; format: functional; method in brief: as §1
CV-1 = assay: Compound was tested for luciferase activity in Monkey CV1 Cell Lines; format: functional, Cercopithecidae
Method in brief: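 CV1 cells (5×10^4) plated in MEM at 37 °C, 5% CO2, and transfected after 24 h at 50/70% confluency in serum-free medium. CMV-luciferase plasmid mixed with lipid in 75 mM NaCl final, four lipid:DNA ratios, triplicates. 10% serum added at 2 h, then 44 h more. Lysates counted 10 s. Value reported at optimal ratio.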

NIH3T3 [3] = assay: Compound was tested for the impact of introduction of molecular probe as side chain entity in the linker position on expression of luciferase in transfected NIH3T3 cells (RLU = luciferase activity in relative light units (RLU)/10 s for 10E3 plated cells); format: functional, Mus musculus; method in brief: as §1
[4] = system: CV1 cells (Cercopithecus aethiops); assay: Compound was tested for the impact of introduction of molecular probe as side chain entity in the linker position on expression of luciferase in transfected CV1 cells (RLU = luciferase activity in relative light units (RLU)/10 s for 10E3 plated c ells)
HeLa [5] = assay: Luciferase activity in human Hela cells; format: functional; method in brief: as §1
HeLa [6] = assay: Compound was tested for the impact of introduction of a side chain entity in the linker position on expression of luciferase in transfected HeLa cells (RLU = luciferase activity in relative light units (RLU)/10 s for 10E3 plated cells); format: functional, Homo sapiens; method in brief: as §1
NIH3T3 [7] = assay: Compound was tested for the impact of introduction of a side chain entity in the linker position on expression of luciferase in transfected NIH3T3 cells (RLU = luciferase activity in relative light units (RLU)/10 s for 10E3 plated cells); format: functional, Mus musculus; method in brief: as §1
HeLa [8] = assay: Compound was tested for the impact of polyamine geometry on expression of luciferase in transfected HeLa cells (RLU = luciferase activity in relative light units (RLU)/10 s for 10E3 plated cells); format: functional, Homo sapiens; method in brief: as §1
HeLa [9] = assay: Compound was tested for the impact of linker length on expression of luciferase in transfected HeLa cells (RLU = luciferase activity in relative light units (RLU)/10 s for 10E3 plated cells); format: functional, Homo sapiens; method in brief: as §1
NIH3T3 [10] = assay: Compound was tested for the impact of the length of the lipid on expression of luciferase in transfected NIH3T3 cells (RLU = luciferase activity in relative light units (RLU)/10 s for 10E3 plated cells); format: functional, Mus musculus; method in brief: as §1
HeLa [11] = assay: Compound was tested for the impact of the length of the lipid on expression of luciferase in transfected HeLa cells (RLU = luciferase activity in relative light units (RLU)/10 s for 10E3 plated cells); format: functional, Homo sapiens; method in brief: as §1

| SMILES | RLU (NIH3T3 [1]) | Luciferase activity (NIH3T3 [2]) [RLU 10s-1] | Luciferase activity (HeLa [5]) [RLU 10s-1] | other results |
| --- | --- | --- | --- | --- |
| CCCCCCCCCCCCCCCCCCN(CCCCCCCCCCCCCCCCCC)C(=O)CNCCN(CCN)CCN | 1500000 | 1500000 |  |  |
| CCCCCCCCCCCCCCCCCCN(CCCCCCCCCCCCCCCCCC)C(=O)C(CCCC/N=C(\S)Nc1ccc(-c2c3ccc(=[N+](C)C)cc-3oc3cc(N(C)C)ccc23)c(C(=O)[O-])c1)NC(=O)CNCCCNCCCCNCCCN (stereo not drawn) [CATIONIC LIPID] |  | 1200000 |  | Luciferase activity (CV-1): 130000 RLU 10s-1; RLU (NIH3T3 [3]): 1200000; RLU [4]: 130000 |
| CCCCCCCCCCCCCCCCCCN(CCCCCCCCCCCCCCCCCC)C(=O)[C@H](CCCCN)NC(=O)CNCCCNCCCCNCCCN |  | 10000000 | 700000 |  |
| CCCCCCCCCCCCCCCCCCN(CCCCCCCCCCCCCCCCCC)C(=O)C(CCCN=C(N)N)NC(=O)CNCCCNCCCCNCCCN (stereo in doubt; form 2) |  | 11000000 | 8200000 |  |
| CCCCCCCCCCCCCCCCCCN(CCCCCCCCCCCCCCCCCC)C(=O)[C@H](CCC(=O)O)NC(=O)CNCCCNCCCCNCCCN |  | 63000000 | 15000000 |  |
| CCCCCCCCCCCCCCCCCCN(CCCCCCCCCCCCCCCCCC)C(=O)C(CCCCNC(=O)CCCC[C@H]1SC[C@@H]2NC(=O)N[C@@H]21)NC(=O)CNCCCNCCCCNCCCN (stereo partly drawn) |  | 5400000 |  | Luciferase activity (CV-1): 160000 RLU 10s-1 |
| CCCCCCCCCCCCCCCCCCN(CCCCCCCCCCCCCCCCCC)C(=O)C(CCCCNC(=O)OCc1ccccc1Cl)NC(=O)CNCCCNCCCCNCCCN (stereo not drawn) |  | 30000000 | 1400000 | RLU (HeLa [6]): 1400000; RLU (NIH3T3 [7]): 30000000 |
| CCCCCCCCCCCCCCCCCCN(CCCCCCCCCCCCCCCCCC)C(=O)CNC(=O)CNCCN(CCN)CCN | 20000000 | 20000000 | 130000 | RLU (HeLa [8]): 130000 |
| CCCCCCCCCCCCCCCCCCN(CCCCCCCCCCCCCCCCCC)C(=O)CNC(=O)CNCCN(CCCN)CCCCN(CCCN)CCCN |  | 68000000 | 580000 |  |
| CCCCCCCCCCCCCCCCCCN(CCCCCCCCCCCCCCCCCC)C(=O)CNCCCNCCCCNCCCN | 2000000 | 2000000 | 2600000 | RLU (HeLa [9]): 2600000 |
| CCCCCCCCCCCCCCCCCCN(CCCCCCCCCCCCCCCCCC)C(=O)C(N)CCCN=C(N)N (stereo not drawn) |  | 8700 | 4700 | RLU (HeLa [6]): 4700; RLU (NIH3T3 [7]): 8700 |
| CCCCCCCCCCCCCCCCCCN(CCCCCCCCCCCCCCCCCC)C(=O)C(CCCCNC(=O)CCCCC1SC[C@@H]2NC(=O)N[C@H]12)NC(=O)CNCCCNCCCCNCCCN (stereo partly drawn) |  |  |  | RLU (NIH3T3 [3]): 5400000; RLU [4]: 160000 |
| CCCCCCCCCCCCCCCCCCN(CCCCCCCCCCCCCCCCCC)C(=O)CNC(=O)CNCCCNCCCCNCCCN | 54000000 |  |  | RLU (HeLa [6]): 10000000; RLU (NIH3T3 [10]): 44000000; RLU (NIH3T3 [7]): 200000000; RLU (HeLa [8]): 2400000; RLU (NIH3T3 [3]): 26000000; RLU [4]: 7000; RLU (HeLa [9]): 2400000; RLU (HeLa [11]): 890000 |
| CCCCCCCCCCCCCCCCCCN(CCCCCCCCCCCCCCCCCC)C(=O)CNCCCN(CCCN)CCCCN(CCCN)CCCN | 59000000 |  |  |  |
| CCCCCCCCCCCCCCCCCCN(CCCCCCCCCCCCCCCCCC)C(=O)CCCCCNC(=O)CNCCCNCCCCNCCCN |  |  | 3500000 | RLU (HeLa [9]): 3500000 |
| CCCCCCCCCCCCCCCCCCN(CCCCCCCCCCCCCCCCCC)C(=O)C(CCC(=O)O)NC(=O)CNCCCNCCCCNCCCN (stereo not drawn) |  |  |  | RLU (HeLa [6]): 15000000; RLU (NIH3T3 [7]): 63000000 |
